The results in this text go back to ChEMBL document CHEMBL2057145, “Development of novel antibacterial agents against methicillin-resistant Staphylococcus aureus” (Bioorg Med Chem, 2012).

A short description of experiment [1]: Selectivity ratio of IC50 for human HT-29 cells to MIC for Staphylococcus aureus ATCC 29213. Type of experiment: functional. In a few lines:
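Ratio of HT-29 IC50 (MTT assay, 24 h exposure) to MIC against S. aureus ATCC 29213 (CLSI broth microdilution, 24 h, 37 °C).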

For experiment [2], the system named is Staphylococcus aureus. Nature of the experiment: Antibacterial activity against Staphylococcus aureus ATCC 12598 after 24 hrs by broth microdilution method. Type of experiment: functional. Particulars: ATCC 12598, 24 h. Summed up: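 CLSI broth microdilution. Incubation 37 °C for 24 h. MIC is the lowest concentration with no visible bacterial growth. DMSO stocks diluted in culture medium to a final DMSO of 0.1%.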
For orientation: Broth dilution looks for growth in wells or tubes with falling amounts of substance.

Experiment [3] relates to Staphylococcus aureus. Nature of the experiment: Antibacterial activity against methicillin-resistant Staphylococcus aureus expressing […] subtype VT after 24 hrs by broth microdilution method. Type of experiment: functional. In a few lines:
(§1)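 CLSI broth microdilution. Bacteria grown overnight on LB agar, suspended in PBS, then exposed to test agents at 0.25 to 64 µg/mL in triplicate. Incubation 37 °C for 24 h. MIC is the lowest concentration with no visible bacterial growth. DMSO stocks diluted in culture medium to a final DMSO of 0.1%.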

The subject of experiment [4] is Staphylococcus aureus. Nature of the experiment: Antibacterial activity against methicillin-resistant Staphylococcus aureus ATCC 33592 after 24 hrs by broth microdilution method. Particulars: ATCC 33592, 24 h. Type of experiment: functional. Summed up: as §1
Experiment [5] deals with Staphylococcus aureus. The experiment is described as follows: Antibacterial activity against Staphylococcus aureus ATCC 29213 after 24 hrs by broth microdilution method. Type of experiment: functional. The following applies: ATCC 29213, 24 h.
Experiment [6] has as its system Staphylococcus intermedius. Nature of the experiment: Antibacterial activity against Staphylococcus intermedius ATCC 29663 after 24 hrs by broth microdilution method. The following applies: ATCC 29663, 24 h. In kind it is functional.
The test system of experiment [7] is Staphylococcus epidermidis. The experiment is described as follows: Antibacterial activity against Staphylococcus epidermidis ATCC 12228 after 24 hrs by broth microdilution method. Particulars: ATCC 12228, 24 h. Type of experiment: functional.
For experiment [8], the system named is Staphylococcus lugdunensis. The experiment is described as follows: Antibacterial activity against Staphylococcus lugdunensis isolate NTUH after 24 hrs by broth microdilution method. In kind it is functional.
Experiment [9] has as its system Staphylococcus aureus. Nature of the experiment: Antibacterial activity against methicillin-resistant Staphylococcus aureus ATCC 49476 after 24 hrs by broth microdilution method. Particulars: ATCC 49476, 24 h.
The subject of experiment [10] is Staphylococcus epidermidis. Nature of the experiment: Antibacterial activity against Staphylococcus epidermidis ATCC 35984 after 24 hrs by broth microdilution method. Particulars: RP62A. Type of experiment: functional.
In experiment [11] the test system is HT-29. The experiment is described as follows: Antiproliferative activity against human HT-29 cells after 24 hrs by MTT assay. In kind it is cell-based. The following applies: HT-29, 24 h. In a few lines:
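HT-29 human colon adenocarcinoma cells seeded at 1 × 10⁴ cells/well in RPMI 1640 with 10% FBS and 10 µg/mL gentamicin, left overnight at 37 °C, 5% CO₂. Medium then replaced with medium holding test agents (final DMSO 0.1%; DMSO-only controls), at least 6 wells per condition, for 24 h. Viability read by MTT (0.5 mg/mL, 2 h, 37 °C), DMSO solubilization, absorbance 570 nm.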
(Tetrazolium dyes change colour on reduction, which living cells bring about.)

Experiment [12] has as its system Staphylococcus saprophyticus. Nature of the experiment: Antibacterial activity against Staphylococcus saprophyticus ATCC 15305 after 24 hrs by broth microdilution method. In kind it is functional. The following applies: ATCC 15305, 24 h.
For experiment [13], the system named is Staphylococcus hominis. The experiment is described as follows: Antibacterial activity against Staphylococcus hominis ATCC 27844 after 24 hrs by broth microdilution method. Type of experiment: functional. The following applies: ATCC 27844, 24 h.
For experiment [14], the system named is Staphylococcus haemolyticus. Nature of the experiment: Antibacterial activity against Staphylococcus haemolyticus ATCC 29970 after 24 hrs by broth microdilution method. In kind it is functional. The following applies: ATCC 29970, 24 h.
The subject of experiment [15] is Staphylococcus aureus. The experiment is described as follows: Bactericidal activity against Staphylococcus aureus ATCC 29213 assessed as decrease in bacterial count at 8 times compound MIC after 24 hrs by time-kill assay. In kind it is functional. Details: scale not given: the % may be the effect or the level left. Summed up:
(§2)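 S. aureus ATCC 29213 at 5 × 10⁵ CFU/mL in CAMHB exposed to test agents at 2-, 4- and 8-fold MIC, in triplicate. DMSO-matched medium served as control. At successive times, aliquots serially diluted in PBS and plated on LB agar (37 °C, 16 h). Counts given as CFU/mL, mean ± SD (n = 3); 99.9% killing used as reference.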

In experiment [16] the test system is Staphylococcus aureus. The experiment is described as follows: Bactericidal activity against Staphylococcus aureus ATCC 29213 assessed as decrease in bacterial count at 2 to 8 times compound MIC by time-kill assay. In kind it is functional, organism-based. The following applies: TDE = time-dependent effect. Summed up: as §2

As usually defined, the MIC is the lowest concentration that inhibits growth of the organism. For orientation: IC50 means the concentration at which inhibition is half-maximal.

≈ marks a conversion by molar mass, not a printed value.

For `Cc1ccc(-c2ccc(-c3cc(C(F)(F)F)nn3-c3ccc(NS(N)(=O)=O)cc3)cc2)cc1`, the Ratio in experiment [1] amounted to 9. For the same molecule, the MIC was 1 µg/mL (≈ 2.12 µM) in experiment [2]; 1 µg/mL (≈ 2.12 µM) in experiment [3]; 1 µg/mL (≈ 2.12 µM) in experiment [4]; 1 µg/mL (≈ 2.12 µM) in experiment [5]; 2 µg/mL (≈ 4.23 µM) in experiment [6]; 1 µg/mL (≈ 2.12 µM) in [7]. Besides, the figures for the MIC in experiment [8] and in experiment [9] were 2 µg/mL (≈ 4.23 µM) and 1 µg/mL (≈ 2.12 µM), respectively.

With `Cc1ccc(-c2cc(C(F)(F)F)nn2-c2ccc(NS(N)(=O)=O)cc2)cc1`, the Ratio in experiment [1] is reported as 7. The MIC in [2] worked out at 4 µg/mL (≈ 10.1 µM); in [10] it was 4 µg/mL (≈ 10.1 µM); in experiment [3], 4 µg/mL (≈ 10.1 µM); in experiment [4], 4 µg/mL (≈ 10.1 µM); in experiment [5], 4 µg/mL (≈ 10.1 µM); in experiment [6], 8 µg/mL (≈ 20.2 µM). In addition, the MIC in experiment [7] was 4 µg/mL (≈ 10.1 µM); in [8], 16 µg/mL (≈ 40.4 µM); in experiment [9], 4 µg/mL (≈ 10.1 µM). The molecule also came in with an IC50 in [11] of 28 µg/mL (≈ 70.6 µM).

As for `NS(=O)(=O)Nc1ccc(-n2nc(C(F)(F)F)cc2-c2ccc(-c3ccccc3)cc2)cc1`, the Ratio in [1] amounted to 16. Besides, the MIC is 1 µg/mL (≈ 2.18 µM) in experiment [2]; 1 µg/mL (≈ 2.18 µM) in [3]; 1 µg/mL (≈ 2.18 µM) in experiment [4]; 1 µg/mL (≈ 2.18 µM) in experiment [5]; 2 µg/mL (≈ 4.36 µM) in experiment [6]; 2 µg/mL (≈ 4.36 µM) in experiment [8]. Besides, the lowest concentration to inhibit growth in experiment [9] (MIC) was 1 µg/mL (≈ 2.18 µM).

For the molecule `NS(=O)(=O)Nc1ccc(-n2nc(C(F)(F)F)cc2-c2ccc(-c3ccc(Br)cc3)cc2)cc1`, the Ratio in [1] turned out to be 10. The MIC in experiment [2] was determined as 1 µg/mL (≈ 1.86 µM); in experiment [3], 1 µg/mL (≈ 1.86 µM); in experiment [4] it was 1 µg/mL (≈ 1.86 µM); in experiment [5], 1 µg/mL (≈ 1.86 µM); in experiment [6] it was 2 µg/mL (≈ 3.72 µM); in experiment [7] it was 1 µg/mL (≈ 1.86 µM). Moreover, the minimum inhibitory concentration (MIC) in experiment [8] was determined as 2 µg/mL (≈ 3.72 µM); in experiment [9] it was 1 µg/mL (≈ 1.86 µM).

Take `CC1(C)S[C@@H]2[C@H](NC(=O)[C@H](N)c3ccccc3)C(=O)N2[C@H]1C(=O)O` [AMPICILLIN]: the MIC in [2] was 0.25 µg/mL (≈ 0.715 µM); in experiment [10], 64 µg/mL (≈ 183 µM); in [12] it was 0.5 µg/mL (≈ 1.43 µM); in [13], below 0.0625 µg/mL; in [3], above 64 µg/mL; in [4], above 64 µg/mL. Moreover, the MIC in [5] is 8 µg/mL (≈ 22.9 µM); in [6] it was 0.125 µg/mL (≈ 0.358 µM); in experiment [14], 0.25 µg/mL (≈ 0.715 µM); in [7] it was 16 µg/mL (≈ 45.8 µM); in experiment [8] it was 32 µg/mL (≈ 91.6 µM); in experiment [9] it was 64 µg/mL (≈ 183 µM).

On to `NC(=O)c1ccc(-n2nc(C(F)(F)F)cc2-c2c3ccccc3cc3ccccc23)cc1`, for which, in [1], the Ratio turned out to be 6. The MIC in [10] was 2 µg/mL (≈ 4.64 µM); in [4], 4 µg/mL (≈ 9.27 µM); in [5], 2 µg/mL (≈ 4.64 µM); in [6] it was 4 µg/mL (≈ 9.27 µM); in experiment [8], 4 µg/mL (≈ 9.27 µM). In experiment [11], half-maximal inhibition (IC50) was put at 12 µg/mL (≈ 27.8 µM). The Activity was 99.14% in [15] and “tde” in [16].

In the case of `NS(=O)(=O)Nc1ccc(-n2nc(C(F)(F)F)cc2-c2ccc3cc4ccccc4cc3c2)cc1`, the Ratio in [1] came to 2.8. For the same molecule, the MIC was 8 µg/mL (≈ 16.6 µM) in experiment [12]; 2 µg/mL (≈ 4.15 µM) in [13]; 2 µg/mL (≈ 4.15 µM) in [3]; 2 µg/mL (≈ 4.15 µM) in [4]; 4 µg/mL (≈ 8.29 µM) in [6]; 16 µg/mL (≈ 33.2 µM) in [14]. Further, the minimum inhibitory concentration (MIC) in experiment [7] is 2 µg/mL (≈ 4.15 µM); in [8], 4 µg/mL (≈ 8.29 µM); in experiment [9], 2 µg/mL (≈ 4.15 µM). Also, the midpoint of inhibition in [11], the IC50, lay at 11 µg/mL (≈ 22.8 µM).
